{
  "source": "ChEMBL document CHEMBL1128319",
  "about": "“Cyclosporin analogs modified in the 3,7,8-positions: substituent effects on peptidylprolyl isomerase inhibition and immunosuppressive activity are nonadditive” (J Med Chem, 1995)",
  "key": {"Jurkat": {"tested_on": "Jurkat", "assay": "The compound was tested in vitro for inhibition of IL-2 release stimulated with PMA/ionomycin by Jurkat cells.", "format": "functional, cell-based", "settings": "Homo sapiens", "method_in_brief": "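Jurkat cells at 2 × 10⁵/mL in RPMI-10 (10% heat-inactivated calf serum) with serial compound dilutions, stimulated with PMA 1000 ng/mL plus ionomycin 125 ng/mL, incubated overnight. IL-2 in supernatants quantified by ELISA.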"}, "Mus musculus": {"species_on_record": "Mus musculus", "assay": "The compound was tested in vitro for inhibition of proliferation in BDF1 mouse spleen cells stimulated with concanavalin A (ConA).", "format": "functional", "method_in_brief": "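BDF1 mouse spleen cells, 5 × 10⁶/mL in RPMI-10, given compound dilutions and Con A 5 μg/mL. Cultured 72 h at 37 °C, 5% CO₂, with [³H]thymidine 0.5 μCi over the last 16 h. Incorporated radioactivity counted by scintillation. Quadruplicate means used; viability checked by trypan blue. IC50 derived.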"}},
  "data": [
    {"compound": "C/C=C/CC(C)C(O)[C@H]1C(=O)N[C@@H](CC)C(=O)N(C)[C@H](C)C(=O)N(C)[C@@H](CC(C)C)C(=O)N[C@@H](C(C)C)C(=O)N(C)[C@@H](CC(C)C)C(=O)N[C@@H](Cc2ccccc2)C(=O)N[C@H](C)C(=O)N(C)[C@@H](CC(C)C)C(=O)N(C)[C@@H](CC(C)C)C(=O)N(C)[C@@H](C(C)C)C(=O)N1C", "note": "(some centres not stated)", "values": [
      {"measurement": "IC50", "setting": "Jurkat", "value": 62, "unit": "nM"},
      {"measurement": "IC50", "setting": "Mus musculus", "value": 142, "unit": "nM"}
    ]},
    {"compound": "C/C=C/CC(C)[C@@H](O)[C@H]1C(=O)N[C@@H](CC)C(=O)N(C)CC(=O)N(C)[C@@H](CC(C)C)C(=O)N[C@@H](C(C)C)C(=O)N(C)[C@@H](CC(C)C)C(=O)N[C@@H](Cc2ccccc2)C(=O)N[C@H](CO)C(=O)N(C)[C@@H](CC(C)C)C(=O)N(C)[C@@H](CC(C)C)C(=O)N(C)[C@@H](C(C)C)C(=O)N1C", "note": "(some centres not stated)", "values": [
      {"measurement": "IC50", "setting": "Jurkat", "value": 21, "unit": "nM"},
      {"measurement": "IC50", "setting": "Mus musculus", "value": 105, "unit": "nM"}
    ]},
    {"compound": "C/C=C/CC(C)[C@@H](O)[C@H]1C(=O)N[C@@H](CC)C(=O)N(C)CC(=O)N(C)[C@@H](CC(C)C)C(=O)N[C@@H](C(C)C)C(=O)N(C)[C@@H](CC(C)C)C(=O)N[C@@H](Cc2ccccc2)C(=O)N[C@H](C)C(=O)N(C)[C@@H](CC(C)C)C(=O)N(C)[C@@H](CC(C)C)C(=O)N(C)[C@@H](C(C)C)C(=O)N1C", "note": "(some centres not stated)", "values": [
      {"measurement": "IC50", "setting": "Jurkat", "value": 107, "unit": "nM"},
      {"measurement": "IC50", "setting": "Mus musculus", "value": 248, "unit": "nM"}
    ]},
    {"compound": "C/C=C/C[C@@H](C)[C@@H](O)[C@H]1C(=O)N[C@@H](CC)C(=O)N(C)CC(=O)N(C)[C@@H](CC(C)C)C(=O)N[C@@H](C(C)C)C(=O)N(C)C(CC(C)C)C(=O)N[C@@H](C)C(=O)N[C@H](C)C(=O)N(C)C(CC(C)C)C(=O)N(C)[C@@H](CC(C)C)C(=O)N(C)C(C(C)C)C(=O)N1C", "note": "(single isomer, unassigned) [CYCLOSPORINE]", "values": [
      {"measurement": "IC50", "setting": "Jurkat", "value": 12, "unit": "nM"}
    ]}
  ]
}
